17 molecules from ChEMBL document CHEMBL1151794, “Synthesis and pharmacological evaluation of bis-3-(3,4-dichlorophenyl)acrylamide derivatives as glycogen phosphorylase inhibitors” (Bioorg Med Chem, 2008) can be followed below.

The IC50 is the point on the concentration scale where inhibition reaches its midpoint. The term inhibition denotes the drop in the measured response relative to a control, in per cent. The low end stands for a response near the control, the high end for a response far below the control.

The target in test [1] is T1, Glycogen phosphorylase, liver form (Homo sapiens, UniProt P06737).
T1 sequence (P06737 whole entry): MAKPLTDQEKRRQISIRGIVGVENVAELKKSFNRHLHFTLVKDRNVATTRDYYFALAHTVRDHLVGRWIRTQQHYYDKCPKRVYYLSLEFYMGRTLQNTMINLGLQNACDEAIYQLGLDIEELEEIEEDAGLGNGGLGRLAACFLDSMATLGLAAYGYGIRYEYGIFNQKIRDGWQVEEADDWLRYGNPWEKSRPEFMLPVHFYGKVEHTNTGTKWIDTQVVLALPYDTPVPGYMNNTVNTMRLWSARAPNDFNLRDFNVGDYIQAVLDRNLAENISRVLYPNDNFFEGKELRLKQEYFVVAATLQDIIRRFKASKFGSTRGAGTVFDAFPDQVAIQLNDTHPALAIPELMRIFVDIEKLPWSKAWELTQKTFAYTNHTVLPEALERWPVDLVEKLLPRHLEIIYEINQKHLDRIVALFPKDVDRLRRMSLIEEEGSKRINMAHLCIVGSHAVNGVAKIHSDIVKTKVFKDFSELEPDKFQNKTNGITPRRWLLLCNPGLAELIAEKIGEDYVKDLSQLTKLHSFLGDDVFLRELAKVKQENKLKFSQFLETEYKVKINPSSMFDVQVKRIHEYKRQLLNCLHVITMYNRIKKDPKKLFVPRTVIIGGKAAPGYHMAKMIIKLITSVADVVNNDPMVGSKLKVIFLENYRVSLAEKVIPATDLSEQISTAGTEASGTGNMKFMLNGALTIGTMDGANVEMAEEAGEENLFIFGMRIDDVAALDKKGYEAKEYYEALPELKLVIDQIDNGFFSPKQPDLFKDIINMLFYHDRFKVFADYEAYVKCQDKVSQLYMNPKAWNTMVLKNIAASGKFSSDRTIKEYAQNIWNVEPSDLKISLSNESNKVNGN
Kind of test: Inhibition of human liver glycogen phosphorylase a in absence of glucose.

Test [2] deals with T1, Glycogen phosphorylase, liver form. Kind of test: Inhibition of human liver glycogen phosphorylase a in presence of glucose. In short, it runs like this:
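Recombinant human liver GPa assayed in the forward direction by NADPH formation, coupled through phosphoglucomutase (77 U/L) and glucose-6-phosphate dehydrogenase (385 U/L). Conditions: pH 6.8 phosphate buffer with 45 mM KH2PO4, β-NADP, glucose 1,6-bisphosphate, 0.24% glycogen and 10.85 mM glucose. Compounds were added in DMSO before the enzyme; DMSO served as blank and caffeine as positive control. Enzyme addition started the reaction; IC50 was derived by logistic regression.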

Test [3] addresses T2, Glycogen phosphorylase, liver form (Homo sapiens) (UniProt P06737).
T2 sequence (whole entry): T1 sequence (P06737 whole entry)
Put plainly: Inhibition of human liver glycogen phosphorylase a in absence of glucose at 10 uM.

Consider `O=C(/C=C/c1ccc(Cl)c(Cl)c1)NCCCCCCCNC(=O)/C=C/c1ccc(Cl)c(Cl)c1`, for which the concentration for half-maximal inhibition (IC50) in test [1] amounted to 11 µM.

In test [1], `O=C(CCc1ccc(Cl)c(Cl)c1)NCCCCCNC(=O)CCc1ccc(Cl)c(Cl)c1` came in with an IC50 of 45 µM.

For `O=C(/C=C/c1ccc(Cl)c(Cl)c1)NCCCCCNC(=O)/C=C/c1ccc(Cl)c(Cl)c1`, the IC50 was 23 nM in test [2] and 0.26 µM in test [1].

Take `O=C(/C=C/c1ccc(Cl)c(Cl)c1)NCCCNC(=O)/C=C/c1ccc(Cl)c(Cl)c1`: half-maximal inhibition in test [1] (IC50) was put at 55 µM.

The molecule `O=C(/C=C/c1ccc(Cl)c(Cl)c1)NCCS(=O)(=O)CCNC(=O)/C=C/c1ccc(Cl)c(Cl)c1` yielded an IC50 in test [1] of 1.5 µM.

As for `O=C(/C=C/c1ccc(Cl)c(Cl)c1)NCCCCCCNC(=O)/C=C/c1ccc(Cl)c(Cl)c1`, the IC50 in test [1] is 18 µM.

With `O=C(/C=C\c1ccc(Cl)c(Cl)c1)NCCCCCNC(=O)/C=C\c1ccc(Cl)c(Cl)c1`, the inhibition in test [3] was found to be 36%.

On to `O=C(/C=C/c1ccc(Cl)c(Cl)c1)NCCCCCCCCNC(=O)/C=C/c1ccc(Cl)c(Cl)c1`, for which, in test [1], the half-inhibitory concentration (IC50) is 33 µM.

On to `O=C(/C=C/c1ccc(Cl)c(Cl)c1)NCCCCNC(=O)/C=C/c1ccc(Cl)c(Cl)c1`, for which the IC50 was 43 nM in test [2] and 0.42 µM in test [1].

With `CC(C)(C)OC(=O)N(CCNC(=O)/C=C/c1ccc(Cl)c(Cl)c1)CCNC(=O)/C=C/c1ccc(Cl)c(Cl)c1`, in test [3], the inhibition came to 48%.

For the molecule `O=C(/C=C/c1ccc(Cl)c(Cl)c1)NCCOCCNC(=O)/C=C/c1ccc(Cl)c(Cl)c1`, the values for the concentration for half-maximal inhibition (IC50) in test [2] and in test [1] were 26 nM and 0.43 µM, respectively.

In turn, `O=C(/C=C/c1ccc(Cl)c(Cl)c1)NCCNC(=O)/C=C/c1ccc(Cl)c(Cl)c1` yielded an IC50 in test [1] of 20 µM.

Turning to `O=C(/C=C/c1ccc(Cl)c(Cl)c1)NCCSCCNC(=O)/C=C/c1ccc(Cl)c(Cl)c1`, the results for the 50% inhibitory concentration (IC50) in test [2] and in test [1] were 12 nM and 0.45 µM, respectively.

Consider `O=C(/C=C/c1ccc(Cl)c(Cl)c1)NCCNCCNC(=O)/C=C/c1ccc(Cl)c(Cl)c1`, for which the inhibition in test [3] is 51%.

For the molecule `CCCNC(=O)/C=C/c1ccc(Cl)c(Cl)c1`, the inhibition in test [3] was 0%.

Consider `O=C(/C=C/c1ccc(Cl)c(Cl)c1)NCC[S+]([O-])CCNC(=O)/C=C/c1ccc(Cl)c(Cl)c1`, for which the IC50 turned out to be 26 nM in test [2] and 0.31 µM in test [1].

On to `O=C(C#Cc1ccc(Cl)c(Cl)c1)NCCCCCNC(=O)C#Cc1ccc(Cl)c(Cl)c1`, for which half-maximal inhibition in test [1] (IC50) was put at 59 µM.
